What was measured:
[1] = system: Rattus norvegicus; test: Percentage change punished lever presses from mean score on 6-8 rats at 5 mg/kg po1h pretest; format: functional
Method in brief: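 Geller–Seifter conflict test in trained rats, groups of 6–8, oral dosing. Lever pressing for food reward on a multiple schedule: five 3-min VI30 components alternating with five 3-min light-signalled FR5 components, where reward came with footshock (15 ms pulses at 200 ms intervals for 1 s). Punished presses compared with each of 2 preceding vehicle-treated test days by two-way ANOVA of square-root-transformed data.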

[2] = system: Rattus norvegicus; test: Percentage change unpunished lever presses from mean score on 6-8 rats at 5 mg/kg po1h pretest; format: functional

Structure (SMILES): CN1C(=O)CN=C(c2ccccc2)c2cc(Cl)ccc21 [DIAZEPAM]
- Change [1]: 70%
- Change [2]: -19%

— ChEMBL document CHEMBL1131637, “Novel and selective 5-HT2C/2B receptor antagonists as potential anxiolytic agents: synthesis, quantitative structure-activity relationships, and molecular modeling of substituted 1-(3-pyridylcarbamoyl)indolines” (J Med Chem, 1998)
